According to ChEMBL document CHEMBL1938363, “Synthesis of dihydrofuran-fused perhydrophenanthrenes having a phenolic hydroxyl group as a novel anti-Alzheimer's disease agent” (Bioorg Med Chem Lett, 2012):
The source made the active and inactive calls. The calls are words filed in the database; no cut-off is given here.

Assays:
[1] = Inhibition of amyloid beta (25 to 35)-mediated damage in Sprague-Dawley rat neurons assessed as dendritic extension at 1 uM treated 4 days after amyloid beta-challenge measured after 4 days by immunostaining method
Procedure, shortened: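 Rat cortical neurons were exposed to Aβ for 4 days before the test compounds were added. Dendrite length was quantified after a further 4 days. The vehicle control was 0.1% DMSO given to Aβ-exposed cells, and the normal control was cells without Aβ treatment.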

[2] = Inhibition of amyloid beta (1 to 42)-mediated damage in Sprague-Dawley rat neurons assessed as dendritic extension at 1 uM administered 3 days after amyloid beta-challenge measured after 5 days by immunostaining method
[3] = Inhibition of amyloid beta (1 to 42)-mediated damage in Sprague-Dawley rat neurons assessed as axonal extension at 1 uM treated 3 days after amyloid beta-challenge measured after 5 days by immunostaining method

Compound	inhibition [1]	inhibition [2]	inhibition [3]
CC(C)[Si](Oc1ccc2c(c1)C[C@H]1OC=C3[C@H]1[C@@]2(C#N)CCC31OCCO1)(C(C)C)C(C)C	inactive	–	–
N#C[C@]12CCC3(OCCO3)C3=CO[C@H](Cc4cc(O)ccc41)[C@@H]32	Active	Active	–
N#C[C@]12CCC3(OCCO3)C3=CO[C@H](Cc4cc(OS(=O)(=O)C(F)(F)F)ccc41)[C@@H]32	inactive	–	–
COc1cc2c(cc1O)[C@]1(C#N)CCC3(OCCO3)C3=CO[C@H](C2)[C@@H]31	–	Active	Active
N#C[C@]12CCC3(OCCO3)C3=CO[C@H](Cc4cc(-c5ccccc5)ccc41)[C@@H]32	inactive	–	–
N#C[C@]12CCC3(OCCO3)C3=CO[C@H](Cc4cc(OCc5ccccc5)ccc41)[C@@H]32	inactive	–	–
N#C[C@]12CCC3(OCCO3)C3=CO[C@H](Cc4cc(OC(F)(F)F)ccc41)[C@@H]32	inactive	–	–
COc1cc2c(cc1O)C[C@H]1OC=C3[C@H]1[C@@]2(C#N)CCC31OCCO1	–	Active	Active
N#C[C@]12CCC3(OCCO3)C3=CO[C@H](Cc4cc(OCc5cc(F)cc(F)c5)ccc41)[C@@H]32	inactive	–	–
N#C[C@]12CCC3(OCCO3)C3=CO[C@H](Cc4ccc(O)cc41)[C@@H]32	–	Active	Active
